Measurements reported in ChEMBL document CHEMBL1158468, “Synthesis, structure-activity relationships, and in vivo evaluation of N3-phenylpyrazinones as novel corticotropin-releasing factor-1 (CRF1) receptor antagonists” (J Med Chem, 2009).
pIC50: −log10 of the molar value. Calls of active or inactive are those of the source. No cut-off for these calls is given here.

Columns and labels:
[1] = molecular target: T1, Corticotropin-releasing factor receptor 1 (Rattus norvegicus, UniProt P35353); experiment: Displacement of [125I]Tyr-ovine-CRF from CRF1 receptor in rat frontal cortex homogenate by gamma counting; type: tissue-based
T1 sequence (P35353 whole entry): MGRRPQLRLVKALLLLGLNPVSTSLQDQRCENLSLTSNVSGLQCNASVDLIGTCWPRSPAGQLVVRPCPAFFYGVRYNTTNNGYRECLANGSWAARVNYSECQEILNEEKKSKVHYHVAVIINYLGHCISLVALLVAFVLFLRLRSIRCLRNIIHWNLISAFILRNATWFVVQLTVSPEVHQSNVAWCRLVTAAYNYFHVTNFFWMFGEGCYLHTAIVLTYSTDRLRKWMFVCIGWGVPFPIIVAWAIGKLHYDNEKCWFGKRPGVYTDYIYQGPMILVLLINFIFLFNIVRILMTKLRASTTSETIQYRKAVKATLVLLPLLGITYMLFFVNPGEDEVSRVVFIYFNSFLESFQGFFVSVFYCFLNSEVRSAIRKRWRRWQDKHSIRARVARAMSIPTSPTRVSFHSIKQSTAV
In short: (§1)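 Washed homogenates of frozen rat frontal cortex (CRF1, 25 μg/well) or porcine choroid plexus (CRF2, 10 μg/well) in 50 mM Hepes pH 7.0, 10 mM MgCl2, 2 mM EGTA, protease inhibitors, 0.005% Triton X-100. Ligand 150 pM 125I-ovine-CRF (CRF1) or 100 pM 125I-sauvagine (CRF2). Incubation 2 h at 21 °C, then filtration and gamma counting. Nonspecific binding: 1 μM CRF1 reference antagonist or 1 μM α-helical CRF(9-41). IC50 from 5- or 10-point curves by nonlinear regression.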

[2] = (§2) Displacement of [125I]sauvagine from CRF2 receptor in pig choroid plexus homogenate by gamma counting; type: tissue-based, Sus scrofa; in short: as §1
[3] = species: Sus scrofa; experiment: as §2; type: tissue-based; in short: as §1
[4] = Octanol-water partition coefficient, log D at pH 7.4; type: physicochemical
[5] = molecular target: T2, Corticotropin-releasing factor receptor 1 (Homo sapiens, UniProt P34998); experiment: Antagonist activity at CRF1 receptor in human Y79 cells assessed as inhibition of CRF-stimulated cAMP production by HTRF method
T2 sequence (P34998 whole entry): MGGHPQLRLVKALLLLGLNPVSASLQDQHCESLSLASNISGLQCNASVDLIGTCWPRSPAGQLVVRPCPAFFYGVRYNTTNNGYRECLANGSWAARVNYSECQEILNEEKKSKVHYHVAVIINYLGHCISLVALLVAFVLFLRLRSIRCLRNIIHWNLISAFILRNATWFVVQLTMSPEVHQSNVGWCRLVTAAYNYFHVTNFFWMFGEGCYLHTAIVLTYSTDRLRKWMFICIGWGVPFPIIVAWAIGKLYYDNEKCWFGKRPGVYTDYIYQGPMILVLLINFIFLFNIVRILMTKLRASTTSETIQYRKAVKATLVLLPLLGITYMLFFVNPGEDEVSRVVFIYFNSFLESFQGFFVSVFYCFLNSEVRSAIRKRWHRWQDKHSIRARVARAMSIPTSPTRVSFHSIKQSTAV

[6] = Clearance in Sprague-Dawley rat at 2 mg/kg, iv; type: ADME, organism-based; set-up: dose 2 mg/kg, route intravenous; settings: in vivo
In short: (§3)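 Male Sprague-Dawley rats; iv 2 mg/kg in PEG:ethanol 90:10 (v/v) at 1 mL/kg, or oral 10 mg/kg as 1% Tween 80 in 0.5% methylcellulose suspension at 3 mL/kg; n = 3 per route. Jugular catheter blood taken to 24 h postdose. Plasma was protein-precipitated with acetonitrile and assayed by LC/MS/MS.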

[7] = Volume of distribution at steady state in Sprague-Dawley rat at 2 mg/kg, iv; type: ADME, organism-based; set-up: dose 2 mg/kg, route intravenous; settings: in vivo, read-out: Vdss; in short: as §3
[8] = Half life in Sprague-Dawley rat at 2 mg/kg, iv; type: ADME, organism-based; set-up: dose 2 mg/kg, route intravenous; settings: in vivo; in short: as §3
[9] = AUC in Sprague-Dawley rat at 10 mg/kg, po; type: ADME, organism-based; set-up: dose 10 mg/kg, route oral; settings: plasma; in short: as §3
[10] = Cmax in Sprague-Dawley rat at 10 mg/kg, po; type: ADME, organism-based; set-up: dose 10 mg/kg, route oral; settings: in vivo; in short: as §3
[11] = Oral bioavailability in Sprague-Dawley rat at 10 mg/kg; type: ADME, organism-based; settings: in vivo; in short: as §3
[12] = tested on: Rattus norvegicus; experiment: Hepatic blood flow in Sprague-Dawley rat at 2 mg/kg, iv; type: ADME, organism-based, Liver; set-up: dose 2 mg/kg, route intravenous; settings: in vivo
[13] = Clearance in cynomolgus monkey at 2 mg/kg, iv; type: ADME, organism-based, Macaca fascicularis; set-up: dose 2 mg/kg, route intravenous; settings: in vivo
In short: (§4)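 Cynomolgus monkeys, n = 3 per route. Iv dose 2 mg/kg in PEG:ethanol 90:10 (v/v), 1 mL/kg, sampled from jugular vein. Oral dose 10 mg/kg as suspension in 1% Tween in 0.5% methylcellulose, 3 mL/kg, sampled from femoral vein. Sampling to 24 h; plasma measured by LC/MS/MS.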

[14] = Volume of distribution at steady state in cynomolgus monkey at 2 mg/kg, iv; type: ADME, organism-based, Macaca fascicularis; set-up: dose 2 mg/kg, route intravenous; settings: in vivo, read-out: Vdss; in short: as §4
[15] = Half life in cynomolgus monkey at 2 mg/kg, iv; type: ADME, organism-based, Macaca fascicularis; set-up: dose 2 mg/kg, route intravenous; settings: in vivo; in short: as §4
[16] = AUC in cynomolgus monkey at 10 mg/kg, po; type: ADME, organism-based, Macaca fascicularis; set-up: dose 10 mg/kg, route oral; settings: plasma; in short: as §4
[17] = Cmax in cynomolgus monkey at 10 mg/kg, po; type: ADME, organism-based, Macaca fascicularis; set-up: dose 10 mg/kg, route oral; settings: in vivo; in short: as §4
[18] = Oral bioavailability in cynomolgus monkey at 10 mg/kg; type: ADME, organism-based, Macaca fascicularis; settings: in vivo; in short: as §4
[19] = tested on: Rattus norvegicus; experiment: Plasma concentration in Sprague-Dawley rat at 1 mg/kg, po; type: ADME, organism-based; set-up: dose 1 mg/kg, route oral; settings: in vivo
[20] = tested on: Rattus norvegicus; experiment: Plasma concentration in Sprague-Dawley rat at 3 mg/kg, po; type: ADME, organism-based; set-up: dose 3 mg/kg, route oral; settings: in vivo
[21] = tested on: Rattus norvegicus; experiment: Plasma concentration in Sprague-Dawley rat at 10 mg/kg, po; type: ADME, organism-based; set-up: dose 10 mg/kg, route oral; settings: in vivo
[22] = tested on: Rattus norvegicus; experiment: Free plasma concentration in Sprague-Dawley rat at 1 mg/kg, po; type: ADME, organism-based; set-up: dose 1 mg/kg, route oral; settings: in vivo
[23] = tested on: Rattus norvegicus; experiment: Free plasma concentration in Sprague-Dawley rat at 3 mg/kg, po; type: ADME, organism-based; set-up: dose 3 mg/kg, route oral; settings: in vivo
[24] = tested on: Rattus norvegicus; experiment: Free plasma concentration in Sprague-Dawley rat at 10 mg/kg, po; type: ADME, organism-based; set-up: dose 10 mg/kg, route oral; settings: in vivo
[25] = Unbound fraction in rat plasma after 3 hrs by equilibrium dialysis method; type: ADME, cell-free
In short: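 Rat plasma spiked with compound, then equilibrium-dialysed against isotonic phosphate buffer for 3 h at 37 °C. Compound in the plasma and buffer samples was quantified by LC/MS/MS after acetonitrile protein precipitation with internal standard. Unbound fraction was taken as the buffer-to-plasma concentration ratio.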

[26] = tested on: Rattus norvegicus; experiment: Ex vivo displacement of [125I-Tyro]-sauvagine from CRF1 receptor in Sprague-Dawley rat parietal cortex at 1 mg/kg, po by autoradiography; type: functional
In short: (§5)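 Brains from orally dosed rats taken after the defensive withdrawal test. 20 μm cryostat sections preincubated 1 min, then incubated 20 min at 22–24 °C with 0.15–0.20 nM [125I-Tyro]sauvagine in 50 mM HEPES pH 7.2 buffer. Nonspecific binding from vehicle sections with 1 μM reference CRF1 antagonist. Parietal cortex occupancy read by autoradiography and computed relative to vehicle specific binding.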

[27] = tested on: Rattus norvegicus; experiment: Ex vivo displacement of [125I-Tyro]-sauvagine from CRF1 receptor in Sprague-Dawley rat parietal cortex at 3 mg/kg, po by autoradiography; type: functional; in short: as §5
[28] = tested on: Rattus norvegicus; experiment: Ex vivo displacement of [125I-Tyro]-sauvagine from CRF1 receptor in Sprague-Dawley rat parietal cortex at 10 mg/kg, po by autoradiography; type: functional; in short: as §5
[29] = tested on: Rattus norvegicus; experiment: Anxiolytic activity in Sprague-Dawley rat assessed as decrease in latency to exit dark chamber at 1 mg/kg, po after 1 hr by defensive withdrawal test; type: functional; set-up: scale not given: the % may be the effect or the level left
In short: (§6)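 Male Sprague-Dawley rats (180–300 g), dosed po 1 h before testing in 0.25% methylcellulose suspension (bead-milled), 2 mL/kg. Blind observer recorded the latency to leave a dark chamber placed in an illuminated open field (all four paws out) over 15 min. ANOVA with Fisher's LSD, p < 0.05.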

[30] = tested on: Rattus norvegicus; experiment: Anxiolytic activity in Sprague-Dawley rat assessed as decrease in latency to exit dark chamber at 3 mg/kg, po after 1 hr by defensive withdrawal test; type: functional; set-up: scale not given: the % may be the effect or the level left; in short: as §6
[31] = tested on: Rattus norvegicus; experiment: Anxiolytic activity in Sprague-Dawley rat assessed as decrease in latency to exit dark chamber at 10 mg/kg, po after 1 hr by defensive withdrawal test; type: functional; set-up: scale not given: the % may be the effect or the level left; in short: as §6
[32] = tested on: Rattus norvegicus; experiment: Anxiolytic activity in po dosed Sprague-Dawley rat assessed as minimal effective dose by defensive withdrawal test; type: functional; settings: read-out: MED; in short: as §6

Question: What does the source list for `COC[C@@H](C1CC1)n1cc(Cl)nc(Nc2cc(C)c(OC)cc2C)c1=O`?
Answer: pIC50 [1]: 9.59; pIC50 [2]: < 5.00; Activity [3]: inactive; logD [4]: 4.35; pIC50 [5]: 8.72; clearance [6]: 170 mL/min/kg; Vd [7]: 97 L/kg; half-life [8]: 18 h; AUC [9]: 0.36 µM·h; Cmax [10]: 52 nM; bioavailability [11]: 14%; QH [12]: 55 mL/min/kg; clearance [13]: 21 mL/min/kg; Vd [14]: 7.7 L/kg; half-life [15]: 9.3 h; AUC [16]: 0.41 µM·h; Cmax [17]: 32 nM; bioavailability [18]: 2%; concentration [19]: 4.9 nM; concentration [20]: 14 nM; concentration [21]: 76 nM; Cp(f) [22]: 0.1 nM; Cp(f) [23]: 0.29 nM; Cp(f) [24]: 1.6 nM; fraction unbound at 3 h [25]: 0.021; Activity [26]: 37%; Activity [27]: 72%; Activity [28]: 94%; Activity [29]: <5%; Activity [30]: 60%; Activity [31]: 65%; minimal effective dose [32]: 3 mg/kg
